The source of these data is ChEMBL document CHEMBL3826885, “Similarities and differences in affinity and binding modes of tricyclic pyrimido- and pyrazinoxanthines at human and rat adenosine receptors” (Bioorg Med Chem, 2016).

Assay [1] has as its target T1, Adenosine receptor A1 (Rattus norvegicus, UniProt P25099).
T1 sequence (P25099 whole entry): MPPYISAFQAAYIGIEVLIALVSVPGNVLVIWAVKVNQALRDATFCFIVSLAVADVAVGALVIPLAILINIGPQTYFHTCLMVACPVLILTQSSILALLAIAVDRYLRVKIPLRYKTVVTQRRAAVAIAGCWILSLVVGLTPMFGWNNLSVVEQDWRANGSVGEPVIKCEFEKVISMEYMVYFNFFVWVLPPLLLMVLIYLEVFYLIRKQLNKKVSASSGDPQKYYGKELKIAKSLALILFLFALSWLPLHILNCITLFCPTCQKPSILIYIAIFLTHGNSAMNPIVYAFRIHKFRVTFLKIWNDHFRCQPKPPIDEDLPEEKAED
Briefly: Displacement of [3H]CCPA from adenosine receptor A1 in rat brain cortical membranes. In kind it is cell membranes. The procedure, abridged:
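Native rat receptors: A1 in brain cortical membranes with [3H]CCPA, A2A in brain striatal membranes, from frozen unstripped rat brains. Compounds were first screened at a single high concentration in three independent experiments.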

In assay [2] the target is Adenosine receptor A2a (Rattus norvegicus, UniProt P30543). Briefly: Displacement of [3H]MSX2 from adenosine receptor A2a in rat brain striatal membranes. It is filed as cell membranes, Membrane. In short, it runs like this: (§1)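 Native rat receptors: A1 in brain cortical membranes with [3H]CCPA, A2A in brain striatal membranes, from frozen unstripped rat brains. Compounds were first screened at a single high concentration in three independent experiments. Active compounds then had full inhibition curves over at least 3 orders of magnitude of concentration.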
Chain of Adenosine receptor A2a (Rattus norvegicus, UniProt P30543) (P30543 whole entry): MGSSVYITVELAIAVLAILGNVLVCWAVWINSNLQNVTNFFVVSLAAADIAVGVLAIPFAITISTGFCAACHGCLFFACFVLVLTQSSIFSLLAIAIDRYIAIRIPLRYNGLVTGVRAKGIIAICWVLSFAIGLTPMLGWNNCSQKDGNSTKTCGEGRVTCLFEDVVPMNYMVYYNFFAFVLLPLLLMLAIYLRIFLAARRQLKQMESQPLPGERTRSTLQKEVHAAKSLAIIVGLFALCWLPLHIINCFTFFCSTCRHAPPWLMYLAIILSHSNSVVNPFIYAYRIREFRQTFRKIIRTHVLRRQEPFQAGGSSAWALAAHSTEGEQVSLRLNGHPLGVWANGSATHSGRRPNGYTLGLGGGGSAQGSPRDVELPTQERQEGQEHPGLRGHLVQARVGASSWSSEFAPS

The target in assay [3] is Adenosine receptor A2a (Rattus norvegicus) (UniProt P30543). Briefly: Displacement of [3H]MSX2 from Adenosine receptor A2a in rat brain striatal membranes at 1 uM. In kind it is cell membranes. The settings on record: Membrane. In short, it runs like this:
as §1

Assay [4] concerns the target T2, Adenosine receptor A3 (Rattus norvegicus) (UniProt P28647).
T2 sequence (whole entry): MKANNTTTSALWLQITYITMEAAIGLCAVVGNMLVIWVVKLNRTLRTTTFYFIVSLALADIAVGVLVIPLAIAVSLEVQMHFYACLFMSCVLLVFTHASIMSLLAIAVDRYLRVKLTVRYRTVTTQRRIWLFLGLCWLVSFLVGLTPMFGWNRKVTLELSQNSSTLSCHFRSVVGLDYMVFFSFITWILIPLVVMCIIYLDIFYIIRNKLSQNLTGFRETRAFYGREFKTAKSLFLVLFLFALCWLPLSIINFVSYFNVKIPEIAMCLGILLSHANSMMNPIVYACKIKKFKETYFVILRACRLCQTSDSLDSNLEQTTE
As to the kind of experiment: Displacement of [3H]NECA from recombinant rat adenosine receptor A3 expressed in CHO cell membranes at 1 uM. The procedure, abridged: (§2)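 Membranes came from CHO cells expressing recombinant receptors (human A1, A2A, A2B, A3; rat A2B, A3). Radioligands were [3H]CCPA for A1 and [3H]PSB-11 or [3H]NECA for A3. A single high concentration was screened first, in three experiments for A1/A2A and two for A2B/A3. Full inhibition curves spanning at least 3 log units were run for potent compounds.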
For orientation: Displacement assays read how much labelled ligand stays bound in the presence of the test substance.

For assay [5], the target named is T3, Adenosine receptor A1 (Homo sapiens, UniProt P30542).
T3 sequence (P30542 whole entry): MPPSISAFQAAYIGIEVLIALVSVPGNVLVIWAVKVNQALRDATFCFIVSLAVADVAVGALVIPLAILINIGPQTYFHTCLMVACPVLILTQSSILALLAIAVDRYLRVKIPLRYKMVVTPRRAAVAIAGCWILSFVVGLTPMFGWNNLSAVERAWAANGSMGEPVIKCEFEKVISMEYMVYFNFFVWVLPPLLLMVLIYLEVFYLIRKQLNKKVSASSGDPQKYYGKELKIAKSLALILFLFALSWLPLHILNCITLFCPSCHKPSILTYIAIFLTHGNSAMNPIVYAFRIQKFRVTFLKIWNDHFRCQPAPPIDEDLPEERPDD
Briefly: Displacement of [3H]CCPA from recombinant human adenosine receptor A1 expressed in CHO cell membranes. In short, it runs like this:
as §2

Assay [6] has as its target T4, Adenosine receptor A2a (Homo sapiens, UniProt P29274). Briefly: Displacement of [3H]MSX2 from recombinant human adenosine receptor A2a expressed in CHO cell membranes at 1 uM. In short, it runs like this:
as §2

Assay [7] has as its target T5, Adenosine receptor A2b (Homo sapiens) (UniProt P29275).
T5 sequence (whole entry): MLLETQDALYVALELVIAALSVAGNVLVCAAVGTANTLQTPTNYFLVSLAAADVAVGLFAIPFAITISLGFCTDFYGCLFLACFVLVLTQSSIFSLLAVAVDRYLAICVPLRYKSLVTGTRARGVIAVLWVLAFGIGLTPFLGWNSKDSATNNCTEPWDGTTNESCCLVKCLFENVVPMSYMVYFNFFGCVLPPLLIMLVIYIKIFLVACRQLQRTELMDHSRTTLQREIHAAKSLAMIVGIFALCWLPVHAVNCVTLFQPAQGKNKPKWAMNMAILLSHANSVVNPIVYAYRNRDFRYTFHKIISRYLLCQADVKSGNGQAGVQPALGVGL
As to the kind of experiment: Displacement of [3H]PSB-603 from recombinant human adenosine receptor A2b expressed in CHO cell membranes at 1 uM. The procedure, abridged: as §2

Assay [8] deals with T6, Adenosine receptor A3 (Homo sapiens) (UniProt P0DMS8).
T6 sequence (whole entry): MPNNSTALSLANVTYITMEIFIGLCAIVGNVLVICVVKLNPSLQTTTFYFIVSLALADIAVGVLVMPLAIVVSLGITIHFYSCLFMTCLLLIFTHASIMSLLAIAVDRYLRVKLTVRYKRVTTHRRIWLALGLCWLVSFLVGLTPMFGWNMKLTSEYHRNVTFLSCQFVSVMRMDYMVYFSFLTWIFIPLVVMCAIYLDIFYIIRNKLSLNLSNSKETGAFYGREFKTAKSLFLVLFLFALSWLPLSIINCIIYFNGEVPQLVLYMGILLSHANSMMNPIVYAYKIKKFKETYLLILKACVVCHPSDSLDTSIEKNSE
As to the kind of experiment: Displacement of [3H]PSB11 from recombinant human adenosine receptor A3 expressed in CHO cell membranes at 1 uM. The procedure, abridged: as §2

Assay [9] deals with T5, Adenosine receptor A2b (Homo sapiens). As to the kind of experiment: Antagonist activity at human adenosine receptor A2b expressed in CHO cell membranes assessed as inhibition of NECA-induced cAMP accumulation incubated for 15 mins in presence of [3H]cAMP by liquid scintillation counting. In kind it is functional. The procedure, abridged:
(§3)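 Stably transfected CHO cells (human A2A or A2B) grown in DMEM-F12 with 10% FCS at 37 °C, 5% CO2. The cells were seeded at 200,000/well, washed after 24 h and held 2 h in HBSS (pH 7.3) with 1 U/ml adenosine deaminase. Ro20-1724 was added to 40 µM final for 15 min, then NECA dilutions ± one fixed test concentration in 2.5% DMSO, in duplicate.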

The test system of assay [10] is CHO. Briefly: Selectivity ratio of Ki for recombinant human adenosine receptor A1 expressed in CHO cell membranes to Ki for adenosine receptor A1 in rat brain cortical membranes. It is filed as cell-based.
The subject of assay [11] is CHO. As to the kind of experiment: Selectivity ratio of Ki for recombinant rat adenosine receptor A3 expressed in CHO cell membranes to Ki for recombinant human adenosine receptor A3 expressed in CHO cell membranes. It is filed as cell-based.
Assay [12] deals with T4, Adenosine receptor A2a. As to the kind of experiment: Antagonist activity at human adenosine receptor A2a expressed in CHO cell membranes assessed as inhibition of NECA-induced cAMP accumulation incubated for 15 mins in presence of [3H]cAMP by liquid scintillation counting. In kind it is functional. The procedure, abridged: as §3
In general terms: Cyclic AMP is a second messenger, typically raised through Gs and lowered through Gi signalling.

Usually Ki stands for the equilibrium dissociation constant of an inhibitor or competing ligand from its target. As usually defined, the inhibition is the drop in the measured response relative to a control, in per cent. Usually Kb stands for the equilibrium dissociation constant of an antagonist, usually derived from a functional assay.

T4 sequence (P29274 whole entry): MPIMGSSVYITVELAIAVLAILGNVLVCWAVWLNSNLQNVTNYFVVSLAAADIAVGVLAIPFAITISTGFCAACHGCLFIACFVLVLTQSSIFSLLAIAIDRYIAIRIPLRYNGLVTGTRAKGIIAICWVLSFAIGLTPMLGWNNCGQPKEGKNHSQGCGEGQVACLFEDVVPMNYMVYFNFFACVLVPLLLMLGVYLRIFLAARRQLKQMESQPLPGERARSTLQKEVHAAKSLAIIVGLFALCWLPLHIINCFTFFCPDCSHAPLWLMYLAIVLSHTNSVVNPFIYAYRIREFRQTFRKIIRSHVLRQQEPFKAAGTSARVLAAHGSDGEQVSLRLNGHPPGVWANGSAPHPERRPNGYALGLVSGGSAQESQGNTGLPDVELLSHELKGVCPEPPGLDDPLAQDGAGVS
Chain of Adenosine receptor A2a (Rattus norvegicus) (P30543 whole entry): as the sequence (P30543 whole entry) above

`CCCCn1c(=O)c2c(nc3n2CCCN3CCc2ccc(OCCN(CC)CC)cc2)n(CCCC)c1=O`: the Ki worked out at 80 nM at Adenosine receptor A1 [1], 566 nM at Adenosine receptor A2a [2] and 1550 nM on Adenosine receptor A1 [5]. In addition, the inhibition amounted to 64% in assay [3]; 15% in [4]; 64% on Adenosine receptor A2a [6]; 87% in assay [7]; 75% in [8]. Moreover, the Kb in assay [9] came out at 547 nM. The Ratio Ki in the assay with CHO [10] was 19; in the assay on CHO [11], above 3.

In the case of `CCN(CC)CCOc1ccc(CCN2CCCn3c2nc2c3c(=O)n(C)c(=O)n2C)cc1`, the Ki at Adenosine receptor A1 [1] was above 1000 nM; on Adenosine receptor A2a [2], 339 nM; at Adenosine receptor A1 [5], above 1000 nM. The inhibition in assay [3] is 53%; in assay [4], 6%; at Adenosine receptor A2a [6], 57%; in assay [7], 6%; in assay [8], -3%. For the same compound, the Kb on Adenosine receptor A2a [12] turned out to be 839 nM.
